The results in this text go back to ChEMBL document CHEMBL1134581, “Synthesis and in vitro antitumor activity of oligonucleotide-tethered and related platinum complexes” (J Med Chem, 2001).

Format in all cases: functional, cell-based, Homo sapiens
One assay relates to A2780. Description: Growth and colony formation inhibition of A2780 ovarian cancer cell lines. Summed up: (§1)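 Colony formation assay in A2780 (wt p53) and SW626 (mutant p53) monolayers, RPMI 1640 with 10% FBS and 2 mM L-glutamine, 37 °C, 5% CO2. 300–500 cells/well, attached 1 day, then serially diluted drug. Exposure 7 days for A2780, 10 days for SW626. Colonies fixed and stained with 0.1% crystal violet in methanol, then counted. IC50 extrapolated. Mean ± SD of three experiments.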

Another assay has as its system SK-OV-3. Description: Growth and colony formation inhibition of SKOV-3 ovarian cancer cell lines. Put shortly: (§2)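 Colony formation in PA-1 (wt p53, 7 days of drug) and SKOV-3 (p53-null, 10 days of drug). Both in RPMI 1640 with 10% FBS and 2 mM L-glutamine, 300–500 cells/well, attached 1 day. Colonies stained with 0.1% crystal violet in methanol and counted. IC50 extrapolated; three experiments. Also an MTT assay: PA-1 1000 cells/well, 1 day attachment, 5 days of drug; SKOV-3 600 cells/well, 2 days attachment, 7 days of drug. MTT 5 h, DMSO, read at 570/630 nm; four experiments.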

Assay [1] is described as follows: Growth and colony formation inhibition of SW626 ovarian cancer cell lines. Summed up: as §1
Assay [2] is described as follows: Growth and colony formation inhibition of PA-1 ovarian cancer cell lines. Summed up:
as §2

A short description of assay [3]: Growth and colony formation inhibition of VM-1 leukemia cancer cell lines. Summed up:
(§3)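 CEM and teniposide-resistant CEM/VM-1 leukemia cells in suspension, MEM with 10% FBS and 2 mM L-glutamine, 37 °C, 5% CO2. Exponentially growing cells seeded in triplicate at 3 × 10^5 cells/mL. Drugs dissolved in DMSO or PBS, serially diluted, 48 h exposure. Growth inhibition by Coulter counting. IC50 extrapolated from the concentration–% inhibition plot. Mean ± SD of three experiments.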

The test system of the next assay is CCRF-CEM. As to the kind of experiment: Growth and colony formation inhibition of CEM leukemia cancer cell lines. Put shortly: as §3

On to “3-(7a-Chloro-7-diisopropylamino-hexahydro-6-oxa-1,3a-diaza-platinum-7lambda*5*-phospha-inden-7-yloxy)-propionitrile”, for which the 50% inhibitory concentration (IC50) (as a rule, the point on the concentration scale where inhibition reaches its midpoint) is 125 µM with A2780, over 200 µM with SK-OV-3, over 200 µM in assay [1] and 165 µM in assay [2].

Consider “Amminedichloro(2-hydroxyethylamine)platinum (II)”, for which the IC50 came out at 13 µM with SK-OV-3 and 0.7 µM in assay [2].

Take “Amminedichloro(4-hydroxybutylamine)platinum (II)”: the IC50 in the assay on SK-OV-3 was 6 µM; in assay [2], 0.4 µM.

Take “Amminetetrachloro(4-hydroxybutylamine)platinum(IV)”: the concentration for half-maximal inhibition (IC50) in the assay on SK-OV-3 was 9 µM; in assay [2] it was 0.2 µM.

As to “Amminetetrachloro(4-hydroxyethylamine)platinum(IV)”, the values for the half-inhibitory concentration (IC50) (in the assay on SK-OV-3; in assay [2]) were 10 µM and 0.9 µM, respectively.

CARBOPLATIN: the IC50 is 28.5 µM with SK-OV-3 and 2.4 µM in assay [2].

In the case of CISPLATIN, the concentration for half-maximal inhibition (IC50) in the assay with A2780 was 0.6 µM; in the assay on SK-OV-3, 0.5 µM; in assay [1], 0.5 µM; in assay [3], under 1 µM; in assay [2], 0.3 µM; in the assay with CCRF-CEM, under 1 µM.

Regarding “DICHLORO(AMMINO ETHYLAMMINO ETHANOL) PLATINUM(II) [listing 1 of 2 here]”, the IC50 in the assay on SK-OV-3 came to 30 µM; in assay [2], 2.9 µM.

In the case of “DICHLORO(AMMINO ETHYLAMMINO ETHANOL) PLATINUM(II) [listing 2 of 2 here]”, the IC50 came to 26 µM in the assay with SK-OV-3 and 1.7 µM in assay [2].

Regarding “Dichloro diacetyl oxy-(amino ethylamino ethanol) platinum”, the IC50 turned out to be 2.8 µM in the assay on A2780; 24 µM with SK-OV-3; 28 µM in assay [1]; 7 µM in assay [3]; 1.5 µM in assay [2]; 7 µM with CCRF-CEM.

As for “Dichlorodi(3-hydroxypropylamine)platinum (II)”, the half-inhibitory concentration (IC50) with SK-OV-3 worked out at 20 µM; in assay [2] it was 1.2 µM.

Consider “Dichlorodi(4-hydroxybutylamine)platinum (II)”, for which the half-inhibitory concentration (IC50) was determined as 23 µM in the assay with SK-OV-3 and 1.5 µM in assay [2].

For “Dichlorodiacetyl oxy-(ammino acetoxy butylammino ethanol) platinum (II)”, the results for the concentration for half-maximal inhibition (IC50) (in the assay with SK-OV-3; in assay [2]) were 22 µM and 0.8 µM, respectively.

With “Dichlorodiacetyl oxy-(ammino acetoxy ethylammino ethanol) platinum (II)”, the results for the half-inhibitory concentration (IC50) (with SK-OV-3; in assay [2]) were 10 µM and 2.8 µM, respectively.

As to “Tetrachlorodi(3-hydroxypropylamine)platinum(IV)”, the IC50 was 1.6 µM with A2780; 10 µM in the assay with SK-OV-3; 3 µM in assay [1]; 5 µM in assay [3]; 0.6 µM in assay [2]; 8 µM in the assay on CCRF-CEM.

“Tetrachlorodi(4-hydroxybutylamine)platinum(IV)”: the IC50 in the assay with A2780 is 2.2 µM; in the assay on SK-OV-3, 4 µM; in assay [1], 7 µM; in assay [3] it was 10 µM; in assay [2], 1 µM; in the assay on CCRF-CEM, 10 µM.
